Experimental data collected from several papers.
Lines come from different studies, so protocols differ.
ALDH1A1: Aldehyde dehydrogenase 1A1 (ALDH1A1, Homo sapiens, UniProt P00352)
ALOX15: Polyunsaturated fatty acid lipoxygenase ALOX15 (ALOX15, Homo sapiens, UniProt P16050)

SMILES	target	test	setting	measurement	value
COc1nc2ccc(Br)cc2cc1[C@@H](c1ccccc1)[C@@](O)(CCN(C)C)c1cccc2ccccc12	ALDH1A1	enzyme activity, inhibitor, fluorescence		IC50	< 10 µM
OC[C@H]1OC(O)[C@H](O)[C@@H](O)[C@@H]1O (some centres unmarked)	Spliceosome RNA helicase DDX39B (DDX39B, Homo sapiens, UniProt Q13838)	binding, MST		Kd	1860 µM
[C-]#[N+]CCOCCOc1ccc2c(-c3ccccc3C(=O)OCC)c3ccc(=O)cc-3oc2c1	ALOX15	enzyme activity, inhibitor, absorbance		IC50	20.8 µM
CNC(=O)[C@H](Cc1c[nH]c2ccccc12)NC(=O)[C@@H](CC(=O)NO)CC(C)C	Matrilysin (MMP7, Homo sapiens, UniProt P09237)	enzyme activity, inhibitor		IC50	0.00294 µM
NC/C(=C\F)COc1cccc(Cn2c(=S)[nH]c(=O)c3[nH]cnc32)c1	Thyroid peroxidase (Homo sapiens, UniProt P07202)	enzyme activity, inhibitor		IC50	13 µM
CC(=O)N[C@H]1[C@H](O[C@H]2[C@H](O)[C@@H](NC(C)=O)C(O)O[C@@H]2CO)O[C@H](CO)[C@@H](O[C@@H]2O[C@H](CO)[C@@H](O)[C@H](O)[C@H]2NC(C)=O)[C@@H]1O (some centres unmarked)	MB (Equus caballus, UniProt P68082)	binding		Kd	~346 µM
O=C1OC2(c3ccc(O)cc3Oc3cc(O)ccc32)c2ccccc21	ALOX15	enzyme activity, inhibitor, absorbance		IC50	44.8 µM
COc1nc(-c2cccc(-c3ccccc3)c2C)ccc1CNCCNC(=O)CCCCCCCCCCC(=O)N1CCN(CCNC(=O)c2cc3c(=O)n4cccc(C)c4nc3n(CCc3cccs3)c2=N)CC1	Programmed cell death 1 ligand 1 (CD274, Homo sapiens, UniProt Q9NZQ7)	binding, BLI		Kd	0.452 µM
OC[C@H]1O[C@@H](Oc2ccc(O)c3cccc(O)c23)[C@H](O)[C@@H](O)[C@@H]1O	ALDH1A1	enzyme activity, inhibitor, fluorescence		IC50	< 10 µM
COC(=O)C(C)n1nc(Cn2cc3cc(OCCF)c(Cl)cc3n2)c2ccccc2c1=O (racemic)	Sphingosine 1-phosphate receptor 1 (S1PR1, Homo sapiens, UniProt P21453)	ligand displacement, radioligand	cell membranes	IC50	> 1 µM
O=c1[nH]c(=O)c(Cc2cccc(C(F)(F)F)c2)c([C@H]2CC[C@H](c3ccccc3)CC2)[nH]1	Solute carrier family 22 member 1 (SLC22A1, Homo sapiens, UniProt O15245)	transporter uptake, inhibitor		IC50	> 1 µM
